Rows were chosen to be rich in hits. Some 3.8% of all compounds tested hit in one or more screens of this group.
hERG rescue – hERG (human) protection from proarrhythmic block | Q12809 | 0.51% of 310,000 active | AID 1511 | activation (rescue from dofetilide block), less the hit threshold, % at 10 µM | CHO-hERG, FluxOR thallium flux, dofetilide IC70 present;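 active = activation above the mean of controls blocked by dofetilide plus 5 SD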;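 also: thallium influx through hERG after potassium depolarization seen as dye fluorescence rise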
KCNK3 inh – human KCNK3 channel inhibition, primary screen. CHO-KCNK3 thallium flux, FluxOR fluorescence; hits give low values. B-score at 10 µM. 0.84% of 340,000 active. AID 602410;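 active = B-score under library mean minus 4 SD, starting fluorescence ratio at most library mean plus 5 SD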;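 also: more negative B-score means stronger inhibition of thallium flux through KCNK3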
Kir21 inh – blocks the mouse Kir2.1 inward-rectifier potassium channel. P35561. HEK293-Kir2.1, FluxOR thallium flux fluorescence; hits give low values. B-score at 10 µM. 0.85% of 310,000 active;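 active = fluorescence ratio B-score at or below minus 3 SD of library scores, with starting-brightness B-score within 2 SD, cut at about -4.2 in these data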;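 also: channel flux triggered by added potassium and thallium sulfate stimulus; B-score of peak minus minimum fluorescence over baseline after thallium stimulus; more negative B-score means stronger Kir2.1 block with less thallium influx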
KCNQ1 inh – human KCNQ1 channel inhibition | CHO-K1 KCNQ1, FluxOR thallium flux fluorescence; hits give high values | P51787 | 1.3% of 310,000 active | B-score at 10 µM;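 active = compounds whose thallium flux B-score, printed positive for inhibition, exceeds three library SD while starting fluorescence stays within three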;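 also: channel opened by potassium depolarization with thallium stimulus after 20 min compound exposure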
Target sequence (P51787 whole entry, looked up): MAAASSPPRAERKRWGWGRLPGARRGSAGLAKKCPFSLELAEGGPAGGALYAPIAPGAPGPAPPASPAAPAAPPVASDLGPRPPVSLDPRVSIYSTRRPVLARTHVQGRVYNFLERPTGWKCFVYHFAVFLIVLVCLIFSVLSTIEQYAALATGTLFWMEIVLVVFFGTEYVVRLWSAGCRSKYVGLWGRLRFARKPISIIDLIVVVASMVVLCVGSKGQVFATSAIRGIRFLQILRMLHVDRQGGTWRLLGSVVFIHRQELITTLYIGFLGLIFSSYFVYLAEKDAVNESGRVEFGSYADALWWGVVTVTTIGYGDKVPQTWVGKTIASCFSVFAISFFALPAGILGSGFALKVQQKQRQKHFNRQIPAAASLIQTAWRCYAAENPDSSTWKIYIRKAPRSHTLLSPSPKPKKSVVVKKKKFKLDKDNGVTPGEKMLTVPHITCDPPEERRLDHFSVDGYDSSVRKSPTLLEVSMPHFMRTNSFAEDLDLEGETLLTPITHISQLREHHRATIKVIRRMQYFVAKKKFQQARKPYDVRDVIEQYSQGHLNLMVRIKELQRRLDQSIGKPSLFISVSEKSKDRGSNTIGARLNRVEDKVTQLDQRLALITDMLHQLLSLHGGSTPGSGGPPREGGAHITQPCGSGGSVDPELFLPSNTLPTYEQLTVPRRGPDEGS
KCNK9 inh – inhibitors of human KCNK9 two-pore domain potassium channel; HEK293 KCNK9, FluxOR thallium flux fluorescence; hits give low values; B-score at 10 µM; 1.2% of 310,000 active;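 active = ratio B-score over 3 SD below the library mean, with starting fluorescence within 5 SD of its mean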;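 also: negative B-score means less thallium flux so channel inhibition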
KCNQ1 act – potentiators or activators of human KCNQ1 potassium channel. CHO-K1 KCNQ1, thallium flux FluxOR fluorescence; hits give high values. B-score at 10 µM. 0.35% of 310,000 active. AID 2648;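 active = fluorescence ratio B-score, a plate-corrected score, at least three library SD, with initial intensity B-score within 5 SD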
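Schedule – 37 °C overnight plating, 90-min dark dye load, 20-min compound pretreatment · System – stable KCNQ1 CHO-K1 line · Probe or stimulus – thallium- and potassium-containing depolarizing buffer · Measured by – kinetic FluxOR fluorescence, 10 s baseline plus 110 s post-stimulus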
KCNK9 block conf – confirmation of human KCNK9 potassium channel inhibitors. HEK293 KCNK9 cells, FluxOR thallium flux fluorescence. inhibition, % at 10 µM. shares compounds with KCNK9 inh. 43% of 4,900 active;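 active = thallium signal inhibited by more than 5 SD of the compound-free buffer control wells, on both duplicate plates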;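 also: 0% = assay buffer control wells without compound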
Kir21 sel – mouse Kir2.1 off-target activity of KCNK9 modulators | shares compounds with KCNK9 inh | Kir2.1 cells, FluxOR thallium flux fluorescence | inhibition, % at 10 µM | 4% of 4,900 active | AID 492993;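 active = thallium signal drop more than 5 SD beyond the mean of the no-compound control wells, seen in both duplicate plates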;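 also: signal is fluorescence rise after thallium addition divided by baseline fluorescence; plate controls were assay buffer only for no effect and full block by chlorpromazine control for full effect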
HEK293 Tl ctr – non-induced cell nonspecific activity of KCNK9 modulators; 40% of 4,900 active; non-induced KCNK9-HEK293, FluxOR thallium flux; inhibition, % at 10 µM; shares compounds with KCNK9 inh;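 active = thallium signal drop beyond 5 SD of the untreated control mean, on both duplicate plates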;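 also: plate controls were buffer only IC0 wells for no effect and SID17386958 at its maximal inhibitory level for full effect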
Active calls of the source: *; i = inactive; / = no result given.

SMILES	hERG rescue	KCNK3 inh	Kir21 inh	KCNQ1 inh	KCNK9 inh	KCNQ1 act	KCNK9 block conf	Kir21 sel	HEK293 Tl ctr
CC(C)N1CCN(Cc2cccc([N+](=O)[O-])c2)CC1	-1.4	i	-0.48	i	i	i	/	/	/
Cc1ccc(-c2cc(-c3ccccc3)cc(-c3ccccc3)[n+]2-c2ccc(C(=O)O)cc2)cc1	-3.5	i	1.07	i	i	i	/	/	/
CCCCn1c(O)c(/C=N/N2CCCCC2c2cccnc2)c(=O)[nH]c1=S (stereo not given)	-3.3	i	-1.06	i	i	i	/	/	/
N[C@@H]1CCCC[C@H]1N.O=C(O)C(=O)O.[Pt]	-1.6	/	0.79	i	i	i	/	/	/
CSc1ccc(CN2CCN(C(=O)Cc3ccccc3)CC2)cc1	-1.3	i	1.88	i	i	i	/	/	/
CC(=O)Nc1ccccc1C(=O)OCC(=O)c1ccc2ccccc2c1	-11.7	i	2.51	i	i	i	i	i	i
COC(=O)C1=C(c2ccc(C(C)=O)cc2)C[C@@H]2CC[C@H]1N2C(=O)NCCO	/	i	/	/	/	/	/	/	/
Clc1ccc2c(c1)C(c1ccccc1Cl)=NCc1nnc(Br)n1-2	-8.2	i	0.16	i	i	i	/	/	/
COCCCn1c(N)c(C(=O)OCCOC)c2nc3ccccc3nc21	-4.0	i	0.94	i	i	i	/	/	/
COC[C@H]1OC(=O)c2coc3c2[C@@]1(C)C1=C(C3=O)[C@@H]2CCC(=O)[C@@]2(C)C[C@H]1OC(C)=O	/	i	/	/	/	/	/	/	/
C/C(=N\N1CCCCCC1)c1c(O)n(-c2ccc(Cl)cc2)c(=O)[nH]c1=O	-8.5	i	0.14	i	i	i	i	i	i
COc1cccc(OC)c1CN1CCCC(C(=O)c2cccc(Cl)c2)C1 (stereo not given)	-10.0	i	-1.34	i	i	i	i	i	i
CSc1ccc(C(=O)C2CCCN(Cc3cccnc3)C2)cc1 (stereo not given)	-7.7	i	-2.04	i	i	i	/	/	/
COc1ccc(C(=O)C2CCCN(Cc3ccc(F)cc3F)C2)cc1F (stereo not given)	-6.3	i	-2	i	i	i	i	i	i
CC(NCC#Cc1ccccc1)C(O)c1ccccc1 (stereo not given)	-13.8	i	-0.85	i	i	i	/	/	/
O=C(c1ccco1)c1cn(Cc2ccc(Cl)cc2)c2ccccc12	-15.9	i	-1.5	i	-8.71*	i	56.5%*	i	37.0%*
O=C1/C(=C\c2ccc(Cl)cc2Cl)N2CCC1CC2	-12.1	i	-1.26	i	i	i	/	/	/
CCc1ccc(N2C(=O)NC(=O)/C(=C/c3ccsc3)C2=O)cc1	-6.2	/	0.94	i	i	i	/	/	/
O=C(COc1ccc(Cl)cc1Cl)N1CCN(C/C=C/c2ccccc2)CC1	-7.9	i	-0.4	i	i	i	/	/	/
CCCCn1c(O)c(/C(CC)=N/N2CCCCC2c2cccnc2)c(=O)[nH]c1=S (stereo not given)	-10.6	i	3.98	i	-18.1*	i	77.5%*	i	55.5%*
Fc1ccc(C2=CCN(C(c3cccs3)c3nnnn3CCc3ccccc3)CC2)cc1 (stereo not given)	-5.7	i	0.83	i	-14.4*	i	60.5%*	i	35.5%*
CCCCNC(=O)c1c(N)n(CCCOC)c2nc3ccccc3nc12	-28.2	i	-0.94	i	-8.73*	i	i	i	i
O=C(CCC(=O)N1CCC2(CC1)OCCO2)Nc1nnc(C2CCCCC2)s1	-9.9	i	0.68	i	i	i	/	/	/
COC(=O)C1=C(c2ccc(OCc3ccccc3)cc2)C[C@@H]2CC[C@H]1N2C(=O)NCc1cccc(OC)c1	/	i	/	/	/	/	/	/	/
CC(C)C(C)(NC(=O)c1cccn(Cc2ccc3c(c2)OC(F)(F)O3)c1=O)C(N)=O (stereo not given)	-8.9	i	0.4	i	i	i	/	/	/
SMILES	hERG rescue	KCNK3 inh	Kir21 inh	KCNQ1 inh	KCNK9 inh	KCNQ1 act	KCNK9 block conf	Kir21 sel	HEK293 Tl ctr
COc1cc(C)c(CN2CCN(c3ccccc3)CC2)cc1C	-17.8	i	1.62	i	i	i	i	i	i
Cc1ccccc1N1CCN(C2CCCN(C(=O)COc3ccccc3)C2)CC1 (stereo not given)	-11.8	i	0	i	i	i	i	i	i
Cn1cccc1/C=C1\C(=O)NC(=O)N(Cc2ccco2)C1=O	-9.1	i	1.11	i	i	i	/	/	/
CCCCn1c(=O)c(C(=O)Nc2ccccc2S(N)(=O)=O)c(O)c2ccccc21	-4.4	i	1.07	i	i	i	/	/	/
CCCCCCCn1c(=O)c(C(=O)Nc2cnccn2)c(O)c2ccccc21	-15.2	i	-1.71	i	i	i	/	/	/
Brc1ccc(-[n+]2c(-c3ccccc3)cc(-c3ccccc3)cc2-c2ccccc2)cc1	-32.7	i	-8.37*	7*	-8.27*	i	64.0%*	58.5%*	i
CCOC(=O)C1(CCc2ccccc2)CCN(Cc2cccc3cnccc23)CC1	-14.9	i	-0.09	i	i	i	i	i	i
Fc1ccc(CCNCc2ccccc2Cl)cc1	-5.2	i	0.28	i	i	i	/	/	/
CCCCC1(CC)COP(=O)(OCC(Cl)(Cl)Cl)OC1 (stereo not given)	/	i	/	/	/	/	/	/	/
N#Cc1ccccc1Cn1cc(C(=O)c2cccs2)c2ccccc21	-5.1	i	-0.55	i	-8.11*	i	i	i	34.5%*
COC(=O)C(O)(c1ccc(NC(=S)NC(=O)c2ccccc2)cc1)C(F)(F)F (stereo not given)	-6.9	i	-2.15	i	-9.65*	i	46.0%*	i	25.5%*
Cc1ccc(OCCn2cccc2/C=C2/C(=O)NC(=O)N(Cc3ccco3)C2=O)cc1	-3.6	i	-1.49	i	i	i	i	i	i
O=C(NCc1ccccc1)c1cccn(Cc2cccc(Cl)c2)c1=O	-8.2	i	-0.3	i	-11.1*	i	57.0%*	i	30.5%*
COc1ccc(-c2nc3ccccc3c(=O)n2-c2nccs2)cc1	-9.2	i	-3.04	i	i	i	/	/	/

From PubChem BioAssay
